In the RNAGym collection of RNA variant scans (doi:10.1126/science.aae0568):
Fewer inactive variants are shown than the library holds.

B1: tRNA (parent)
chain: GUUCCGUUGGCGUAAUGGUAACGCGUCUCCCUCCUAAGGAGAAGACUGCGGGUUCGAGUCCCGUACGGAACG

Variants of: B1
Test: yeast fitness relative to wild type (ratio to wild type); higher = fitter; tRNA-Arg(CCU), competitive growth, 37 C, YPD
Method in brief: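 Gene amplicons from the start population and from each of six end populations were read by 100-nucleotide paired-end sequencing. Those end populations came from pooled Saccharomyces cerevisiae strains carrying tRNA-Arg(CCU) gene variants at the native locus, competed in YPD at 37°C for 24 hours. Fitness relative to wild type was worked out from changes in genotype frequencies. Genotypes needed ≥ 100 starting reads, and estimates < 0.5 were set to 0.5.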

Variant	yeast fitness
U28A A45G	0.762
C27G C60U G67C	≤ 0.5
U28A A42G	0.667
C27G C30U G52C	0.507
C27U C33U G51A A70G	0.555
C27G C31G A36U A37U	0.615
C27U A36C U54A C62U	≤ 0.5
U28A C29G A36C	0.516
C27U A36G G56C	≤ 0.5
C27U G67A A69U	0.692
C27U C34U G41C U47G	≤ 0.5
C27G C30G A40G C49A	0.571
C27G G38A A70U	≤ 0.5
C27U C34G G50A G68C	≤ 0.5
U28A C29G C33U C34G A42U G58A	≤ 0.5
U28A C46G	0.76
U28A C46A	0.846
C27G U53C G56A C66U	≤ 0.5
C27G C33G G44A	0.669
U28A A42G C66U G67C	≤ 0.5
C27U A69U	1.02
C27G C31U C34G A37G A65C	≤ 0.5
C27U G38C A69U	≤ 0.5
U28A C29G G51A G56A C66G	≤ 0.5

Variant	yeast fitness
C27U A40G G44A C55U A69U	≤ 0.5
C27U G38C	0.626
C27U G38A	0.773
C27G G41A G67U	0.709
C27G G41A G67A	0.789
C27G U54C C62U	0.552
C27U A37U C49U	0.549
C27U G52A U53A C62U	≤ 0.5
C27U C49U U54A A57G C66A	0.629
C27U U32C A65U A70C	≤ 0.5
C27U C30A A42U A57U G63A A65C	0.597
C27G C34A C61U	≤ 0.5
C27G C30U C31A C33G C49U G58C	≤ 0.5
C27U A45C U64G	0.584
C27U U35C A69U	0.802
C27U C33G A43G A45C	0.634
C27G U28A A43U	0.582
C27G U28A C30G C31U G68C A70C	≤ 0.5
C27U G38A A69U	0.667
C27G C30G C49U C62U G67A	≤ 0.5
C27G C30G C49U C60U G63C	0.678
C27U A42U C61G	0.545
C27U G39C G52A G56A	0.559
C27G U28A G52A C55U	≤ 0.5

Variant	yeast fitness
C27G C30U A65U A70U	0.594
U28A C29U A45C A69C	0.541
C27U C33U A36U	≤ 0.5
C27U A43U C55G	0.544
U28A C29G G68C	≤ 0.5
C27G C31G C33U	≤ 0.5
C27U U32C	0.844
C27U C33A C49G	≤ 0.5
U28A A37G A40G	≤ 0.5
C27U C46U C61A	≤ 0.5
C27G U64A	0.665
C27U U28A U32A C34U A36C C55A	0.543
C27G C31G C49A U53C	≤ 0.5
C27U C31A	0.758
C27U G38A C66U	0.623
C27U U35A	0.771
C27U A43C U64C	0.732
C27U A37U U47G	0.531
C27U G38A G68C	≤ 0.5
C27G C55A G58A	≤ 0.5
C27U U28A U32A C34U A36C C55A A65C A70C	≤ 0.5
C27U G63A	0.867
C27U A65U A70C	0.607
C27U A45C G63A	0.68

Variant	yeast fitness
C27U G41A C60A	0.878
C27U U54G	0.581
C27U U54C	0.93
C27G C31U C49G U59A	≤ 0.5
C27U C33G A57G	≤ 0.5
C27G G48A U59G	≤ 0.5
C27U G41A G58C A69C	0.645
C27U A37U A65U	0.591
C27G G50C	≤ 0.5
U28A A65G	0.791
U28A A65U	0.642
C27U C31G A69C	0.604
C27U G58A A70G	0.753
C27U C66G	0.744
C27U C66U	0.955
C27U U28C A45C	0.773
C27G G44C A45G U64A	≤ 0.5
C27U U32C C62G	≤ 0.5
C27U A36U A69C A70U	≤ 0.5
C27U A42G	0.695
C27G U54A	0.544
U28A C31A A42C A45U G51A U64A	0.512
C27U C33U U47A A70C	≤ 0.5
U28A C29G C31U G68A	0.547

Variant	yeast fitness
C27U U32A G52A C66U G67C	≤ 0.5
C27U C46G A69C	0.757
U28A C29G C33A A42U A70U	0.531
C27U A40C C46U	0.661
U28A A70G	0.904
C27U C29A G38C A57G C61U	≤ 0.5
C27U U28G C29G	≤ 0.5
U28A A43G G68C	0.642
C27G G38C C62G C66U	≤ 0.5
C27G C31A A37C	≤ 0.5
C27U G41C C61G	≤ 0.5
U28A C31A A42C A45U G48A G51A U64A	≤ 0.5
C27G C30U C46A	0.655
U28A A57U	0.598
C27U C30G A45C C60U C62G	0.818
C27U A37C G51C G67U	0.543
C27U A43C C49U	0.757
C27U U35A U59C	≤ 0.5
C27G U53G	≤ 0.5
C27U U28A A37G A57C G58C	1
C27G G39A	0.615
U28A C34U G52A U59C C66U	≤ 0.5
C27U U59G	0.823
U28A C29A A37G	≤ 0.5

Variant	yeast fitness
C27U U28G A40C C55G A70C	≤ 0.5
C27G G63C	0.582
C27G G63A	0.665
U28A C31G A57G C62U	≤ 0.5
C27G C31A C33G C49U G58C A70U	≤ 0.5
C27U C31U C60G	0.581
C27U A40G G44A	0.513
C27G G52A G63A	0.533
C27U C29A C49A	≤ 0.5
C27U U32A C66U G67C	0.598
C27G C31A A69U	0.589
C27U C31U U53C	0.678
C27G C31G G63U	≤ 0.5
U28A A45C C46A	≤ 0.5
C27G G38C U64A	≤ 0.5
C27U C60G	0.735
C27U U64C	0.969
C27U A42G G67A	0.589
U28A C29G G51A G56A G67C	0.585
U28A A37U A69C	≤ 0.5
C27G C60U C61G	0.681
C27G U28G C66G G67C	≤ 0.5
C27G G38C C49G A70G	≤ 0.5
C27G C33U A45U G63A	≤ 0.5

Variant	yeast fitness
U28A A36C	0.511
C27U C30U C34G A37C C61A	≤ 0.5
U28A C31G C55A G68C	≤ 0.5
C27G G41A C55U	0.618
U28A C34G	0.707
C27U C49A	0.785
U28A A43U A65U	≤ 0.5
C27G G41A G68C	0.71
C27G C46G	1.11
C27G C46A	0.933
C27G C46U	0.972
C27U A37C A40U A43U C66U	0.583
C27G C49U G63C	≤ 0.5
C27G U32G A40U A42U C55G	≤ 0.5
C27U C29U C62U	0.578
C27U C62U G67A	0.573
C27G C30G G56U G63A	≤ 0.5
C27G C31A A70U	≤ 0.5
C27U U35C A43C A69U	0.62
U28A C33G A36U A40G U54C A65U	≤ 0.5
C27U C33U A40C C55A A65G	0.503
C27G C34G A45G G51C A70G	≤ 0.5
U28A C29G C31U A69U	≤ 0.5
